Only some compounds are listed: those with a hit (about 2.9% of all), similar ones and a draw of the others.
proKLK7 act = activators of human kallikrein-7 zymogen. purified proKLK7, EDANS-DABCYL substrate fluorescence; 100% is mature enzyme control, 0% vehicle. activation, % at 7 µM. 370,000 tested, 0.9% active;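 active means activation above the mean of all tested compounds plus 3 SD, computed per campaign excluding outliers beyond control limits, cut at about 13% in these data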
Tn7 DDE FP = disrupts Tn7 cyclic peptide binding to fibrin D-Dimer-E complex | 370,000 tested, 0.13% active | FP displacement of FITC-Tn7 peptide from fibrin DD(E); 0% = median of compound wells per plate | inhibition, % at 8.3 µM;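 active means inhibition above the mean of compounds falling within the control limits plus 3 SD of them, cut at about 14% in these data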
Target sequence (P02675 whole entry, looked up): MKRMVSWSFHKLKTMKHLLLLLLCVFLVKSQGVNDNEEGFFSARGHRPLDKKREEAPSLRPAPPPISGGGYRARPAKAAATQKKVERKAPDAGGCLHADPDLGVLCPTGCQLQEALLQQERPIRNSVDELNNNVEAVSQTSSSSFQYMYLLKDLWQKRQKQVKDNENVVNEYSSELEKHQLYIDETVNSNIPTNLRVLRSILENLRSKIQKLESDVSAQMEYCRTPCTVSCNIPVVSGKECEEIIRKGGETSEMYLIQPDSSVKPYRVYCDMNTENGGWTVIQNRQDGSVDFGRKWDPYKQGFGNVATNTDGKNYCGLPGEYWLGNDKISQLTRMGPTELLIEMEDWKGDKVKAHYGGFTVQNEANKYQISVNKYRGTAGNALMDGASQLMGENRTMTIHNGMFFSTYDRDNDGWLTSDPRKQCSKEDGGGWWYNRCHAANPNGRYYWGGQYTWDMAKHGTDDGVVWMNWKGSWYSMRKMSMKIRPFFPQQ
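Assay system: Human clot-derived fibrin DD(E) complex | Buffer or medium: Tris/NaCl/CaCl2 buffer, pH 7.8 | Repeats: One replicate per compound | Benchmarks: Aha-Tn7 high control | Measure: % inhibition scaled between sample-field median and high-control FP | Schedule: 10 min plus 3 h, room temperature | Signal: Fluorescence polarization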
CRFBP-R2 agonist = agonists of human CRF-binding protein/CRF-R2 receptor complex; HEK293 CRF-R2/CRF-BP, calcium dye fluorescence (FLIPR); percent of saturating CRF peptide response; activation, % at 13.2 µM; 350,000 tested, 0.46% active; AID 588473;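 active means activation of at least 50%, plus an integration ratio under a set limit after plate pattern correction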
CendR NRP1 mod = alters CendR peptide binding to human NRP-1. O14786. FAM-RPARPAR peptide binding to NRP-1, fluorescence polarization. inhibition, % at 25 µM. 360,000 tested, 0.85% active. AID 602438;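 active means inhibition or corrected inhibition above about 18%, plus a signal ratio from 0.5 to 1.5, limit read from the data, passing the limit was not always enough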
DDE Tn6 FP inh = DD(E)-Tn6 binding inhibition, primary FP screen; P02675; Fibrin DD(E) TRITC-Tn6 fluorescence polarization displacement; inhibition, % at 8.3 µM; 370,000 tested, 0.21% active; AID 720509;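 active means inhibition above a per-campaign cutoff: mean of compounds within control limits plus 3 SD, cut at about 15% in these data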
CRFR2-BP antag = antagonists of CRF-binding protein/CRF-R2 receptor complex; HEK293 CRF-R2/CRF-BP, CRF-induced calcium fluorescence; inhibition, % at 11.8 µM; 350,000 tested, 0.59% active; AID 588475;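 active means inhibition of the ligand-induced calcium signal above about 50% at the single tested concentration, limit read from the data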
Of the large screens only hits and unclear results are named; the others gave an inactive call.

CN1CCN(C2=C(Cl)C(=O)N(c3ccc(Cl)cc3)C2=O)CC1	none (no result: proKLK7 act, Tn7 DDE FP, DDE Tn6 FP inh)
Cc1ccc(C)c(S(=O)(=O)ON2C(=O)c3ccccc3C2=O)c1	CRFR2-BP antag 62.7
Cn1c(-c2sc3cc(C(F)(F)F)cnc3c2-c2ccccn2)n[nH]c1=S	CendR NRP1 mod 25.3
Cc1ccc(N2C(=O)c3sc4nnc(C)c(=O)n4c3C2=O)cc1	CRFR2-BP antag 52
CCC(C)NC(=O)Cn1cnc2sc(C)c(S(=O)(=O)N3CCCCC3)c2c1=O (stereo not drawn)	CRFR2-BP antag 62
Cc1ccc(C(=O)COC(=O)CN2C(=O)C3C4CCC(C4)C3C2=O)cc1C (stereo not drawn)	CendR NRP1 mod 24
Cc1cc(NC(=O)COC(=O)c2ccc(C)c(C)c2)no1	CendR NRP1 mod 26
Cc1cc(NS(=O)(=O)C2CCN(C(=O)Cc3ccc(Cl)c(Cl)c3)CC2)no1	none (no result: CRFBP-R2 agonist, CendR NRP1 mod, CRFR2-BP antag)
C[C@H](O)[C@@H]1CN2CCc3ccc(-c4ccc5c(c4)OCO5)cc3[C@@H]2C[C@@H]1N(C)C(=O)c1cccc(Cl)c1	none (no result: CRFBP-R2 agonist, CendR NRP1 mod, CRFR2-BP antag)
C=CCN(C(=O)CSc1nc2ccsc2c(=O)n1Cc1ccccn1)c1ccccc1	none
O=C(O)c1cccc(S(=O)(=O)N2CCN(C(c3ccccc3)c3ccccc3)CC2)c1	CendR NRP1 mod 36.0
O=C(N/N=C/c1c(O)n(Cc2ccccc2)c(=O)c2ccccc12)c1cccnc1	CRFBP-R2 agonist 64
C=CCN1C(=O)C(Cc2ccc(OCC)cc2)S/C1=N\N=C\c1cccs1 (stereo not drawn)	none
CC(C)n1c(O)c(N=NC(=O)C2COc3ccccc3O2)c2ccccc21 (stereo not drawn)	CRFR2-BP antag 68
CCCN(C(=O)c1cc(Cl)nc2ccccc12)C1CCS(=O)(=O)C1 (stereo not drawn)	CRFR2-BP antag 75
O=C(NCc1ccc(F)cc1)C1CCN(S(=O)(=O)c2ccc(Br)s2)CC1	CendR NRP1 mod 30.0
O=C(CN1C(=O)C2(OCCCO2)c2ccccc21)NCc1ccc2ccccc2c1	none (no result: CRFBP-R2 agonist, CendR NRP1 mod, CRFR2-BP antag)
Clc1ccc2nc(-c3ccc(Cl)nc3)[nH]c2c1	none
Cc1ccc(-n2c(SCC(=O)NN=Cc3ccc(-c4ccccc4)cc3)nnc2-c2ccccc2)cc1	none (no result: CRFBP-R2 agonist, CendR NRP1 mod, CRFR2-BP antag)
CCN(CC)S(=O)(=O)c1ccc(/C=C/C(=O)O)cc1	CendR NRP1 mod 32.6
CCOC(=O)c1cc2c(ccc3ccccc32)oc1=O	none
Cc1ccc(-c2c[n+](CC(=O)Nc3nc(-c4ccc(F)cc4)cs3)c3n2CCC3)cc1	CRFR2-BP antag 63
COc1cc(OC)nc(NC(=O)COC(=O)c2cccc(Cl)c2)n1	CendR NRP1 mod 32
CC(C)NC(=O)C1CCN(C2CCN(CC3CC=CCC3)CC2)CC1 (stereo not drawn)	none
c1ccc(-c2csc(Nc3ccc4c(c3)OCO4)n2)cc1	CendR NRP1 mod 24 (no result: CRFBP-R2 agonist, CRFR2-BP antag)
Cc1ccc(S(=O)(=O)NCC(=O)N(CCc2ccccc2)CC(=O)NCc2ccco2)cc1	none
O=C(Nc1ccccc1)OCCN1C(=O)CCC12CCC(c1ccc(Cl)cc1)CC2 (stereo not drawn)	none (no result: CRFBP-R2 agonist, CendR NRP1 mod, CRFR2-BP antag)
CCc1ccc(CNCC(=O)N2CCC3(CC2)OCCO3)s1	none (no result: CRFBP-R2 agonist, CendR NRP1 mod, CRFR2-BP antag)
COc1ccc(CC(=O)Nc2ccc3c(c2)OCO3)cc1S(=O)(=O)N1CCOCC1	CendR NRP1 mod 22
CC(=O)NCCn1ccc2ccccc21	CendR NRP1 mod 31.5
Cc1ccc(/C(O)=C/c2nc3ccccc3oc2=O)cc1	CRFBP-R2 agonist 59.5
CCCCOC(=O)n1c(=O)oc2ccccc21	none
CCOc1cc2[nH]c(=O)n(Cc3ccccc3)c(=O)c2cc1OCC	CRFR2-BP antag 71
O=C(NC1CCCCN(Cc2cccc(C(F)(F)F)c2)C1=O)c1ccc(F)cc1 (stereo not drawn)	none (no result: CRFBP-R2 agonist, CendR NRP1 mod, CRFR2-BP antag)
CCN=C1NC(CCc2ccccc2)C(C(=O)OC)=C(C)N1Cc1ccccc1C(F)(F)F (stereo not drawn)	none (no result: CRFBP-R2 agonist, CendR NRP1 mod, CRFR2-BP antag)
CSCCC(NC(=O)c1ccc(Cl)cc1Cl)C(=O)NCc1ccccn1 (stereo not drawn)	none
CC(C)c1ccc(S(=O)(=O)/N=C2\C=C(NS(=O)(=O)c3ccccc3)C(=O)c3ccccc32)cc1	CendR NRP1 mod 30.6
COc1ccc(N2C(=O)CSC23C(=O)N2c4c(cccc43)C(C)=CC2(C)C)cc1 (stereo not drawn)	CRFR2-BP antag 84
CN(C)c1ccc(/C=C/C(=O)c2ccc3c(c2)OCO3)cc1	CRFBP-R2 agonist 135
COc1ccc(C(=O)NCC(=O)N2CCN(C(=O)c3ccco3)CC2)cc1	CRFBP-R2 agonist 316
COC(=O)c1cn(-c2ccc3c(c2)[C@@]2(CC(=O)N(C)C2c2ccccc2)C(=O)N3CC(C)C)nn1 (stereo partly drawn)	none (no result: CRFBP-R2 agonist, CendR NRP1 mod, CRFR2-BP antag)
COc1ccccc1Nc1nc(C)cc(C)n1	none
CN(C(=O)CNC(=O)c1ccccc1OCC(=O)Nc1ccc(Br)cc1)c1ccccc1	none (no result: CRFBP-R2 agonist, CendR NRP1 mod, CRFR2-BP antag)
CN(C)c1ccc(C2C=C(c3ccc(Cl)cc3OC(F)F)Nc3ncnn32)cc1 (stereo not drawn)	CRFBP-R2 agonist 59
COCc1cn(-c2ccc3c(c2)[C@@]2(CC(=O)N(C)C2c2ccccc2)C(=O)N3CC(C)C)nn1 (stereo partly drawn)	none (no result: CRFBP-R2 agonist, CendR NRP1 mod, CRFR2-BP antag)
Cc1cc(-n2ccnc2)n2c(nc3ccccc32)c1C#N	none
CCN(C(=O)COC(=O)CNC(=O)c1ccc(F)cc1)C1CCS(=O)(=O)C1 (stereo not drawn)	CendR NRP1 mod 28
C=CCOC(=O)C1=C(C)NC2(O)c3ccccc3C(=O)C12O (stereo not drawn)	CRFR2-BP antag 69
